Laboratory results reported in ChEMBL document CHEMBL1671657, “MurF inhibitors with antibacterial activity: effect on muropeptide levels” (Antimicrob Agents Chemother, 2009).
Activity calls are given as the source filed them. The calls are words filed in the database; no cut-off is given here.

Tests used:
Escherichia coli [1] = assay: Antimicrobial activity against LPS-deffective Escherichia coli OC2530 at 0.5 times MIC after 4 hrs by light microscopy relative to control; format: functional, organism-based
Outline: (§1)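 Cells were fixed on a glass slide under a coverslip and viewed by light microscopy at ×100/×1.25 oil immersion. Representative images were taken.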

Escherichia coli [2] = assay: Antimicrobial activity against LPS-deffective Escherichia coli OC2530 assessed as log reduction in bacterial count at 2 times MIC after 30 mins relative to control; format: functional
Escherichia coli [3] = assay: Antimicrobial activity against LPS-deffective Escherichia coli OC2530 assessed as log reduction in bacterial count at 4 times MIC after 30 mins relative to control; format: functional
Escherichia coli [4] = assay: Antimicrobial activity against LPS-deffective Escherichia coli OC2530 at MIC after 30 mins relative to control; format: functional, organism-based
Escherichia coli [5] = assay: Antimicrobial activity against LPS-deffective Escherichia coli OC2530 at 0.5 times MIC after 30 mins relative to control; format: functional, organism-based
Escherichia coli [6] = assay: Bactericidal activity against LPS-deffective Escherichia coli OC2530 assessed as log reduction in bacterial count at 2 times MIC after 3 hrs relative to control; format: functional
Escherichia coli [7] = assay: Bactericidal activity against LPS-deffective Escherichia coli OC2530 assessed as log reduction in bacterial count at =>2 times MIC after 3 hrs relative to control; format: functional
Escherichia coli [8] = assay: Antimicrobial activity against LPS-deffective Escherichia coli OC2530 at =< MIC after 3 hrs relative to untreated control; format: functional, organism-based
Escherichia coli [9] = assay: Antimicrobial activity against LPS-deffective Escherichia coli OC2530 at MIC after 3 hrs relative to untreated control; format: functional
Escherichia coli [10] = assay: Antimicrobial activity against LPS-deffective Escherichia coli OC2530 assessed as cell aggregation at 0.5 times MIC by light microscopy relative to untreated control; format: functional, organism-based; outline: as §1
Escherichia coli [11] = assay: Antimicrobial activity against LPS-deffective Escherichia coli OC2530 assessed as cell aggregation at 0.5 times MIC by TEM relative to untreated control; format: functional, organism-based
Outline: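 At 5 h, cells were fixed in 1% glutaraldehyde (final) for 1 h at room temperature, pelleted, and resuspended in PBS. They were negatively stained with 1% ammonium molybdate and imaged by TEM at ×15,000.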

Escherichia coli [12] = assay: Antimicrobial activity against LPS-deffective Escherichia coli OC2530 harboring pMurF plasmid by broth microdilution method in presence of chloramphenicol; format: functional
Outline: (§2)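 CLSI broth microdilution MIC for OC2530 carrying plasmid (empty pASK or pMurF). Medium contained chloramphenicol 3 μg/ml to keep the plasmid and AHT 100 ng/ml to induce MurF expression.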

Escherichia coli [13] = assay: Antimicrobial activity against LPS-deffective Escherichia coli OC2530 harboring pASK plasmid by broth microdilution method in presence of chloramphenicol; format: functional; outline: as §2
Escherichia coli [14] = assay: Inhibition of LPS-deficient Escherichia coli OC2530 MurF assessed as UDP-MurNAc-tripeptide substrate level at 0.5 times MIC by HPLC (reference value: 1 mAU)
Escherichia coli [15] = assay: Inhibition of LPS-deficient Escherichia coli OC2530 MurF assessed as UDP-MurNAc-tripeptide substrate level at 2 times MIC by HPLC (reference value: 1 mAU)
Escherichia coli [16] = assay: Inhibition of LPS-deficient Escherichia coli OC2530 MurF assessed as UDP-MurNAc-tripeptide substrate level at 4 times MIC by HPLC (reference value: 1 mAU)
Escherichia coli [17] = assay: Inhibition of LPS-deficient Escherichia coli OC2530 MurF assessed as UDP-MurNAc-pentapeptide product level at 0.5 times MIC by HPLC (reference value: 1 mAU)
Escherichia coli [18] = assay: Inhibition of LPS-deficient Escherichia coli OC2530 MurF assessed as UDP-MurNAc-pentapeptide product level at 2 times MIC by HPLC (reference value: 1 mAU)
Escherichia coli [19] = assay: Inhibition of LPS-deficient Escherichia coli OC2530 MurF assessed as UDP-MurNAc-pentapeptide product level at 4 times MIC by HPLC (reference value: 1 mAU)
Escherichia coli [20] = assay: Inhibition of LPS-deficient Escherichia coli OC2530 MurF harboring pASK plasmid assessed as UDP-MurNAc-tripeptide substrate level at 2 times MIC by HPLC (reference value: 63 +/- 4 mAU)
Outline: (§3)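 Compound added at 2× MIC from 500× stock (DMSO control). After 30 min, muropeptides extracted and quantified by HPLC peak area (mAU); representative of two independent experiments.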

Escherichia coli [21] = assay: Inhibition of LPS-deficient Escherichia coli OC2530 MurF harboring pMurF plasmid assessed as UDP-MurNAc-tripeptide substrate level at 2 times MIC by HPLC (reference value: 220 +/- 65 mAU); outline: as §3
Escherichia coli [22] = assay: Inhibition of LPS-deficient Escherichia coli OC2530 MurF harboring pASK plasmid assessed as UDP-MurNAc-pentapeptide product level at 2 times MIC by HPLC (Rvb =880 +/- 17 mAU); outline: as §3
Escherichia coli [23] = assay: Inhibition of LPS-deficient Escherichia coli OC2530 MurF harboring pMurF plasmid assessed as UDP-MurNAc-pentapeptide product level at 2 times MIC by HPLC (reference value: 2674 +/- 696 mAU); outline: as §3
Escherichia coli [24] = assay: Inhibition of LPS-deficient Escherichia coli OC2530 MurF assessed as UDP-MurNAc-tripeptide substrate level at MIC by HPLC (reference value: 1 fold of control)
Escherichia coli [25] = assay: Inhibition of LPS-deficient Escherichia coli OC2530 MurF assessed as UDP-MurNAc-pentapeptide product level at MIC by HPLC (reference value: 1 fold of control)

COc1ccc2nc(OC)c([C@@H](c3ccccc3)[C@](O)(CCN(C)C)c3ccccc3)cc2c1
Activity (Escherichia coli [1]): Active | FC (Escherichia coli [2]): 1 | FC (Escherichia coli [3]): 2 | Activity (Escherichia coli [4]): Active | Activity (Escherichia coli [5]): Active | FC (Escherichia coli [6]): 5 | FC (Escherichia coli [7]): 5 | Activity (Escherichia coli [8]): inactive | fold change (FC) (Escherichia coli [9]): 0.3 | Activity (Escherichia coli [10]): Active | Activity (Escherichia coli [11]): Active | MIC (Escherichia coli [12]): 16 µg/mL | MIC (Escherichia coli [13]): 16 µg/mL | Activity (fold of control) (Escherichia coli [14]): 6 | Activity (fold of control) (Escherichia coli [15]): 89 | Activity (fold of control) (Escherichia coli [16]): 63 | Activity (fold of control) (Escherichia coli [17]): 1.62 | Activity (fold of control) (Escherichia coli [18]): 0.33 | Activity (fold of control) (Escherichia coli [19]): 0.15 | Activity (Escherichia coli [20]): 1200 mAU | Activity (Escherichia coli [21]): 933 mAU | Activity (Escherichia coli [22]): 213 mAU | Activity (Escherichia coli [23]): 351 mAU | Activity (fold of control) (Escherichia coli [24]): 27 | Activity (fold of control) (Escherichia coli [25]): 1.48
